Screening data deposited in PubChem by Broad Institute.
Only some compounds are listed: those with a hit (about 2.7% of all), similar ones and a draw of the others.
DENV2 CPE rescue: inhibitors of DENV2 cytopathic effect. AID 651640. CPE inhibition, % at 9.99 µM. DENV2-infected cells, cytopathic effect rescue, plate reader. 1.7% of 350,000 active; in the data active means CPE inhibition above about 20%, passing the limit was not always enough; inconclusive means no clear call, values can overlap the other calls; tested in BHK-21 cells;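 further: 0% = median of neutral control wells and 100% = median of positive control wells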
CaV13 ICDI inh: Primary screen for inhibitors of IQ motif and Ca2+-dependent inactivation inhibitor domain binding in CACNA1D, Förster resonance energy transfer in living cells, …; HEK cells, CFP/YFP FRET ICDI-IQ, plate reader, 10 min; percent FRET-ratio fall versus neutral wells; AID 743397; inhibition, % at 12.3 µM; 0.098% of 340,000 active;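 active means mean replicate inhibition of at least 30% and at least 1% of replicates passing that level; inconclusive means only one of the two criteria is met; inactive means neither criterion is met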;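 further: 0% = median of the neutral control wells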
MLL AF4-AF9 inh: blocks AF4 peptide binding to human AF9; AlphaScreen, biotin-AF4 peptide binding to FLAG-AF9; 0.47% of 350,000 active; P42568; AID 651704; inhibition, % at 10 µM;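 active means every replicate reaching a set inhibition limit, whatever the replicate mean, cut at about 25% in these data; inconclusive means mean inhibition reaches that limit but some replicates miss it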;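 further: 0% = plate neutral control median and 100% = total signal loss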
Target sequence (P42568 whole entry, looked up): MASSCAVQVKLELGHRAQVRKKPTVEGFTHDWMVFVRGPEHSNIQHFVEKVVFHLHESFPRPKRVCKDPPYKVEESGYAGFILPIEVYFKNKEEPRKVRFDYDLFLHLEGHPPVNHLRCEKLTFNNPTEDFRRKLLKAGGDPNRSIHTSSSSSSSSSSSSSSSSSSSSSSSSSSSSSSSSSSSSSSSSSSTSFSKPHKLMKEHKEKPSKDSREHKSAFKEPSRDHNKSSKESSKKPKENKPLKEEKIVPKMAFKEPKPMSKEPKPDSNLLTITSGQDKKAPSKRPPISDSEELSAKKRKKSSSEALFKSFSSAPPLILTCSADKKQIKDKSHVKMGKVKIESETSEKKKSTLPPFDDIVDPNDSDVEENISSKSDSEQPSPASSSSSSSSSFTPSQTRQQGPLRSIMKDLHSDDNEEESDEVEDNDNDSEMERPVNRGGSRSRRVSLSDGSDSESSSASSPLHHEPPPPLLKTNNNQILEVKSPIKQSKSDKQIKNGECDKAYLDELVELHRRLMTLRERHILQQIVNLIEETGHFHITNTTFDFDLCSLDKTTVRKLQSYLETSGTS
S100A4 MyoIIA: S100A4-myosin IIA interaction inhibition; inhibition, % at 10.7 µM; AID 652163; 0.14% of 360,000 active; S100A4/TAMRA-MyoIIA peptide fluorescence polarization;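 active means mean inhibition of at least 70% across replicates, with every replicate also reaching that level; inconclusive means mean inhibition reaches 70% but some replicates fall short; inactive means mean inhibition below 70%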
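Material: S100A4 monomer (human). Medium: Calcium-containing HEPES buffer, pH 7.2. Probe or stimulus: labelled myosin peptide probe, 5 nM. Compound dosing: one concentration per compound. Timing: polarization read 5 min after assay mix addition, stable 5–60 min. Benchmarks: DMSO as neutral control, TFP as positive control.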
SIRT5 block: blocks human SIRT5 desuccinylation of peptide; Q9NXA8; Purified SirT5, succinyl-peptide AMC, trypsin-coupled fluorescence; inhibition, % at 15 µM; 1.1% of 330,000 active; AID 652115; in the data active means inhibition above about 15%; inconclusive means no clear call, values can overlap the other calls
* marks the source's active call; other numbers are inactive results; u = inconclusive; x = not tested or not shown; ! = not active in a repeat.

SMILES	DENV2 CPE rescue	CaV13 ICDI inh	MLL AF4-AF9 inh	S100A4 MyoIIA	SIRT5 block
FC(F)(F)c1cccc(-c2cc3nc(NCCCn4ccnc4)ccn3n2)c1	-3	-5	-2	2	-9
Cc1noc(C)c1NC(=O)N(C)C[C@@H]1Oc2c(NC(=O)NC3CCCCC3)cccc2C(=O)N([C@H](C)CO)C[C@@H]1C	-2	x	-3	2	-5
C[C@@H]1CN([C@H](C)CO)C(=O)c2cc(N(C)C)ccc2O[C@H]1CN(C)S(=O)(=O)c1ccc(F)cc1	0	x	-2	18	3
Cc1c2cc(O)c(=O)cc-2oc2cc(O)c(O)cc12	x	-9	20	180*	29*
C[C@H](CO)N1C[C@H](C)[C@H](CN(C)Cc2ccccc2)Oc2ccc(NC(=O)CCCCCC(=O)Nc3ccccc3N)cc2CC1=O	58*	x	1	-1	0
C/C=C/c1ccc([C@@H]2[C@H]3CN(S(=O)(=O)c4ccc(F)cc4)CCCCN3[C@H]2CO)cc1	-9	x	0	-24	16*
Cc1cc(C)cc(NC(=O)Cn2nnc(C(=O)NCc3cccs3)c2N)c1	27*	-4	1	3	-3
CNc1nc(NCc2ccccc2)c2sccc2n1	1	-5	-4	1	20*
O=C(O)CC(C(=O)O)N1C(=O)/C(=C/C=C/c2ccco2)SC1=S (configuration not stated)	5	-5	-10	-20	30*
CN(C)CC(=O)N1[C@H](CO)[C@@H](c2ccccc2)C12CN(C(=O)c1ccccc1)C2	81*	x	-1	-17	-3
CN1c2ccc(Br)cc2[C@@H]2[C@@H](CCN2C(=O)C2CCCC2)[C@@H]1CO	5	x	7	-2	1
Cc1ccc(C)c(NC(=O)CSc2sc3c(O)cc(=O)[nH]c3c2C#N)c1	1	-4	2	-2	4
CN(C)CCCNC(=O)C[C@@H]1C=C[C@@H](NS(=O)(=O)c2ccccc2)[C@H](CO)O1	-6	x	2	4	-1
O=C(COc1ccc(Cl)cc1Cl)Nc1ccc(CN2CCCCC2)cc1	-2	-7	6	-18	112*
N#C[C@@H]1[C@@H](c2ccccc2-c2ccccc2)[C@@H](CO)N1C(=O)NC1CCCCC1	-11	x	-1	3	2
COC(=O)c1ccc2nc(-c3ccco3)c(Cc3ccsc3)n2c1	68*	-12	-13	-4	-1
O=C(Cc1cccnc1)N1CC[C@H]2[C@H](CO)Nc3ccc(C#Cc4cccc(F)c4)cc3[C@H]21	62*	x	11	39	1
Cn1cc(CC(=O)NCCCN2CCOCC2)c2ccccc21	1	1	-2	-3	3
C[C@H](CO)N1C[C@H](C)[C@@H](CN(C)S(=O)(=O)c2cn(C)cn2)Oc2ncc(C3=CCCC3)cc2C1=O	23*	x	-7	-12	3
C[C@@H]1CCCCO[C@@H](CN(C)Cc2ccccc2)[C@@H](C)CN([C@@H](C)CO)C(=O)c2cc(NC(=O)C3CCCCC3)ccc2O1	27*	x	5	1	3
C[C@H](CO)N1C[C@H](C)[C@H](CN(C)S(=O)(=O)c2cccs2)Oc2ccc(NC(=O)C3CC3)cc2C1=O	5	x	-1	1	-2
CCCNC(=O)C[C@H]1C[C@H]2c3cc(NC(=O)c4cccnc4)ccc3O[C@H]2[C@H](CO)O1	10	x	x	x	x
O=c1[nH]cnc2c1sc1nc(-c3ccccc3)c3c(c12)CCCC3	1	-3	1	2	-3
C[C@H]1CN([C@@H](C)CO)C(=O)CCCn2cc(nn2)CO[C@@H]1CN(C)S(=O)(=O)c1ccc(Oc2ccccc2)cc1	35*!	-6	2	2	-9
COc1cccc(C(C)=NNc2ccc([N+](=O)[O-])cc2[N+](=O)[O-])c1OC	-8	-7	0	8	-4
C[C@@H]1CN([C@@H](C)CO)C(=O)c2cc(NS(=O)(=O)c3cccs3)ccc2O[C@@H](C)CCCCO[C@@H]1CN(C)Cc1ccccc1	7	x	5	1	0
CCN(CC(=O)Nc1c(F)cccc1F)C(=O)c1cccc(S(=O)(=O)NCc2ccccc2)c1	80*	-2	-1	1	-5
O=C(Nc1ccc(F)cc1)Nc1ccc2c(c1)[C@H]1C[C@@H](CC(=O)N3CCOCC3)O[C@@H](CO)[C@H]1O2	18	x	-7	1	-1
Cn1cnc(S(=O)(=O)N[C@@H]2C=C[C@H](CC(=O)N3CCN(c4ccccc4)CC3)O[C@@H]2CO)c1	94*	x	0	3	1
CC(N)c1csc(Nc2ccc(C(=O)NCCCO)cn2)n1 (configuration not stated)	30*	-4	0	-1	2
